Test results taken from ChEMBL document CHEMBL1138195, “Highly chiral muscarinic ligands: the discovery of (2S,2'R,3'S,5'R)-1-methyl-2-(2-methyl-1,3-oxathiolan-5-yl)pyrrolidine 3-sulfoxide methyl iodide, a potent, functionally selective, M2 partial agonist” (J Med Chem, 2006).

How the values were obtained:
[1] = target: Muscarinic acetylcholine receptor M3 (Homo sapiens, UniProt P20309); test: Binding affinity to cloned human muscarinic M3 receptor expressed in CHO cells; format: cell-based; settings: for Log Ki: cho
[2] = target: T1, Muscarinic acetylcholine receptor M5 (Homo sapiens, UniProt P08912); test: Binding affinity to cloned human muscarinic M5 receptor expressed in CHO cells; format: cell-based
T1 sequence (P08912 whole entry): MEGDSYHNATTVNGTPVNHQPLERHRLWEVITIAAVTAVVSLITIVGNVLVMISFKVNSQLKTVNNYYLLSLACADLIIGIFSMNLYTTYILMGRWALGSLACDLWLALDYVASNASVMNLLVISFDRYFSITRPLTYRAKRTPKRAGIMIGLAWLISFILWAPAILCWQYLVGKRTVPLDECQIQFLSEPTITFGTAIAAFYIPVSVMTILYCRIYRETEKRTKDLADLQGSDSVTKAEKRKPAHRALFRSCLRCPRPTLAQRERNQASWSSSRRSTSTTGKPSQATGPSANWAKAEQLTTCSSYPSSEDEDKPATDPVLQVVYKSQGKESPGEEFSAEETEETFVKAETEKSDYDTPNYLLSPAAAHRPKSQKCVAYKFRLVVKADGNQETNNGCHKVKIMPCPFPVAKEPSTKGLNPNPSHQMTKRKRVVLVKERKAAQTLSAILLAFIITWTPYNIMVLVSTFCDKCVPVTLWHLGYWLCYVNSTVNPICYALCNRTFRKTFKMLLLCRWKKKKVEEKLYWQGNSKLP
Outline: (§1)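 Membranes from CHO cells stably expressing human hm2, hm4 or hm5 receptors, at 70, 50 and 25 µg/mL protein respectively. 0.2 nM [3H]NMS displaced by unlabelled ligand for 120 min at room temperature, in 25 mM sodium phosphate with 5 mM MgCl2, pH 7.4. Rapid filtration, then scintillation counting. Mean of at least three experiments.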

[3] = target: T2, Muscarinic acetylcholine receptor M2 (Homo sapiens, UniProt P08172); test: Binding affinity to cloned human muscarinic M2 receptor expressed in CHO cells; format: cell-based; outline: as §1
T2 sequence (P08172 whole entry): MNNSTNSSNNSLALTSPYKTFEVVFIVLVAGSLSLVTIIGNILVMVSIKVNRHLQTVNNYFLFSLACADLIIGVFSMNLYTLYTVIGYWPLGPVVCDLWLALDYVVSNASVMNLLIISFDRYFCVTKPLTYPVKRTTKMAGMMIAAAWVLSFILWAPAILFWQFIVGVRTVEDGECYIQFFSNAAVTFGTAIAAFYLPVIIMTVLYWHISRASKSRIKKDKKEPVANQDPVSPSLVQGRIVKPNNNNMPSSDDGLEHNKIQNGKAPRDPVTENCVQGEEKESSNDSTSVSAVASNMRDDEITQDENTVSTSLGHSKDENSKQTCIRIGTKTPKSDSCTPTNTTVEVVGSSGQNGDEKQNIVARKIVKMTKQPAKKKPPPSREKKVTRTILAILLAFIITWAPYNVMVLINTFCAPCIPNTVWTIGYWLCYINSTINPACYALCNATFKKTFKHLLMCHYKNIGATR

[4] = target: T3, Muscarinic acetylcholine receptor M1 (Homo sapiens, UniProt P11229); test: Binding affinity to cloned human muscarinic M1 receptor expressed in CHO cells; format: cell-based; settings: for Log Ki: cho
T3 sequence (P11229 whole entry): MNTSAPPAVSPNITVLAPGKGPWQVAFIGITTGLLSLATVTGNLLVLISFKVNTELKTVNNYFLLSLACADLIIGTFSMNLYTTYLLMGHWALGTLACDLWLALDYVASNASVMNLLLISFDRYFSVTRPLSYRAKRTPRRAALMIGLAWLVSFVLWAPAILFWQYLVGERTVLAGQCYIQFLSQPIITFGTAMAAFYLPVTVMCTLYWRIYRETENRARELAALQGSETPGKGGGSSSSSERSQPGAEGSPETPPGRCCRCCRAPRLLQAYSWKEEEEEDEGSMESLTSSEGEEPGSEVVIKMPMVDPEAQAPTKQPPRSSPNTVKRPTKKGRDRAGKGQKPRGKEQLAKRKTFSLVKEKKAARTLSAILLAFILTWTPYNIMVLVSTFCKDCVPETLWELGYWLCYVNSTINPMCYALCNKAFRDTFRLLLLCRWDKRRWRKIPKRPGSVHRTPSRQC

[5] = target: T4, Muscarinic acetylcholine receptor M4 (Homo sapiens, UniProt P08173); test: Binding affinity to cloned human muscarinic M4 receptor expressed in CHO cells; format: cell-based; settings: for Log Ki: cho; outline: as §1
T4 sequence (P08173 whole entry): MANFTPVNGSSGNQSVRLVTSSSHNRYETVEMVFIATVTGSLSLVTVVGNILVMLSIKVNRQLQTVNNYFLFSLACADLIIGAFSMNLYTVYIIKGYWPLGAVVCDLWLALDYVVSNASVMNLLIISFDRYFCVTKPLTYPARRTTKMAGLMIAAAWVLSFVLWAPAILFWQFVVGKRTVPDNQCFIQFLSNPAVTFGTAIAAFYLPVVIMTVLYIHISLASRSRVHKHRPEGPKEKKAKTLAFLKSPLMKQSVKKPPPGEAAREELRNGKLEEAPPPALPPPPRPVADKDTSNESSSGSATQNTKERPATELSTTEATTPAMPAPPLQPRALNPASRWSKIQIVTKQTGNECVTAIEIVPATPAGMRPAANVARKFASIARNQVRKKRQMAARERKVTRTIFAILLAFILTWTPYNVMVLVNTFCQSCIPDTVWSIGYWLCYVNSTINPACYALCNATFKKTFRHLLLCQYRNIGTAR

[6] = target: Muscarinic acetylcholine receptor M3 (Cavia porcellus) (UniProt Q8VH26); test: Agonist potency at muscarinic M3 receptor in guinea pig ileum; format: functional, tissue-based
Outline: (§2)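 Isolated guinea pig tissue contractions, measured against arecaidine propargyl ester control curves. Agonists: cumulative dose-response curve after a 30 min wash, responses as % of the control maximum. Antagonists: 60 min incubation, then a new agonist curve. Parallel time-control tissues were run. Values expressed as pD2 (-log ED50) with intrinsic activity, or as pKb (-log Kb).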

[7] = target: T5, Muscarinic acetylcholine receptor M4 (Homo sapiens) (UniProt P08173); test: Antagonist affinity at muscarinic M4 receptor in guinea pig lung strips; format: functional; settings: Cavia porcellus, target entry is the homologue from another species; outline: as §2
T5 sequence (whole entry): T4 sequence (P08173 whole entry)

[8] = target: T6, Muscarinic acetylcholine receptor M2 (Homo sapiens) (UniProt P08172); test: Agonist potency at muscarinic M2 receptor in guinea pig atrium; format: functional, tissue-based; settings: Cavia porcellus; Cardiac atrium; target entry is the homologue from another species
T6 sequence (whole entry): T2 sequence (P08172 whole entry)
Outline: (§3)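 Guinea pig left atria in PSS at 30 °C, paced by square-wave pulses (1 ms, 1 Hz, 5-10 V). Inotropic force recorded isometrically after 2 h equilibration, with cumulative dose-response curves to arecaidine propargyl ester as reference. Antagonists incubated 60 min after a 30 min wash, then the curve was repeated. Values given as pD2 with intrinsic activity, or as pKb.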

[9] = target: T6, Muscarinic acetylcholine receptor M2 (Homo sapiens); test: Antagonist affinity at muscarinic M2 receptor in guinea pig atrium; format: functional, tissue-based; settings: Cavia porcellus; Cardiac atrium; target entry is the homologue from another species; outline: as §3
[10] = target: Muscarinic acetylcholine receptor M3 (Cavia porcellus) (UniProt Q8VH26); test: Antagonist affinity at muscarinic M3 receptor in guinea pig ileum; format: functional, tissue-based; outline: as §2
[11] = target: T7, Muscarinic acetylcholine receptor M1 (Homo sapiens) (UniProt P11229); test: Antagonist affinity at muscarinic M1 receptor in rabbit vas deferens; format: functional, tissue-based; settings: Oryctolagus cuniculus, target entry is the homologue from another species
T7 sequence (whole entry): T3 sequence (P11229 whole entry)
Outline: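 Field-stimulated (0.1 ms, 2 Hz, 10-15 V), contractions recorded isometrically after 1 h equilibration. Cumulative dose-response curves against p-Cl-McN-A-343 reference. Antagonists incubated 60 min before the repeat curve. Reported as pD2 (-log ED50) with intrinsic activity, or as pKb.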

Sequence of Muscarinic acetylcholine receptor M3 (P20309 whole entry): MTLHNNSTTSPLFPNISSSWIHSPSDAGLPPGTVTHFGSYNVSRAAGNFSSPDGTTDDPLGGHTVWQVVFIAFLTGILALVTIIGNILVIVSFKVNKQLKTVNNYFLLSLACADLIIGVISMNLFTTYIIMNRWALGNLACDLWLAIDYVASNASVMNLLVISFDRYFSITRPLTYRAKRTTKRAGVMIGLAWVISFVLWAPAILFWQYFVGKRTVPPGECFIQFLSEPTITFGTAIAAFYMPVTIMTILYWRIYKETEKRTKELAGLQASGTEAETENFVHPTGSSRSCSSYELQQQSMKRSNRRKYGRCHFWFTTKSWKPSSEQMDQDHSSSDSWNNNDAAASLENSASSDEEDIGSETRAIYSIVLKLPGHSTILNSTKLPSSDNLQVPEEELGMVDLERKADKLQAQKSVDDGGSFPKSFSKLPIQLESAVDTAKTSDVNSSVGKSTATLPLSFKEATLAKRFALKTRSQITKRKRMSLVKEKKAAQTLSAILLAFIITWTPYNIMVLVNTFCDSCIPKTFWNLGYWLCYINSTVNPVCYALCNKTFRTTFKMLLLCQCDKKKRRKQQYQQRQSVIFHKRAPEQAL
Sequence of Muscarinic acetylcholine receptor M3 (Cavia porcellus) (Q8VH26 1-587): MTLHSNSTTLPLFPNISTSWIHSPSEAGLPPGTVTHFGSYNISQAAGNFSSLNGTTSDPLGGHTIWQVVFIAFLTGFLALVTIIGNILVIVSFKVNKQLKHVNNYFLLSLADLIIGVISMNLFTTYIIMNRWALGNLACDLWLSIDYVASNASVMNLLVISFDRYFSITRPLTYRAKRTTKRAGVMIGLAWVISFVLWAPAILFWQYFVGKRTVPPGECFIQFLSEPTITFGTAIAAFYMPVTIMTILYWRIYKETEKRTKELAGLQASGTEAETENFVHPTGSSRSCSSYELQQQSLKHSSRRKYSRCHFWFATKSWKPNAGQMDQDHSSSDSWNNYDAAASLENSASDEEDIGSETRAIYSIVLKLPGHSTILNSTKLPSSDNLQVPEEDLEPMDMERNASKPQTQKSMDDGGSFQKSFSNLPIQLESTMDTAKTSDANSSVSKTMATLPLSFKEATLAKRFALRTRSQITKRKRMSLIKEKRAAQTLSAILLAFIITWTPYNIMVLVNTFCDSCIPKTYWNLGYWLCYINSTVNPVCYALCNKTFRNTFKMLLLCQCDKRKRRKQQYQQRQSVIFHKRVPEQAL

| SMILES | Log Ki [1] | Ki [2] | Ki [3] | Log Ki [4] | Log Ki [5] | Ki [1] | Ki [4] | Ki [5] | Activity [6] | pKb [7] | Activity [8] | pKb [9] | pKb [10] | pKb [11] |
| --- | --- | --- | --- | --- | --- | --- | --- | --- | --- | --- | --- | --- | --- | --- |
| C[C@H]1O[C@@H]([C@@H]2CCC[N+]2(C)C)C[S@@+]1[O-].[I-] (stereo in doubt; (+)-7) | < -4 | 57.5 µM | 81.3 µM | < -4 | < -4 |  |  |  |  |  |  |  |  |  |
| C[C@H]1O[C@@H]([C@H]2CCCN2C)C[S@+]1[O-] |  | > 100 µM | > 100 µM |  |  | > 100 µM | > 100 µM | > 100 µM |  |  |  |  |  |  |
| C[C@H]1O[C@@H]([C@@H]2CCC[N+]2(C)C)C[S@@+]1[O-] (stereo in doubt; (-)-8) |  |  |  |  |  |  |  |  | 0 | < 5 | 0 | < 5 | < 5 | < 5 |
| C[C@H]1O[C@@H]([C@@H]2CCC[N+]2(C)C)C[S@@+]1[O-] (stereo in doubt; (-)-6) [listing 1 of 2 here] |  |  |  |  |  |  |  |  | 0 | < 5 | 0 | < 5 | < 5 | < 5 |
| C[C@H]1O[C@@H]([C@H]2CCCN2C)C[S@@+]1[O-] |  | > 100 µM | > 100 µM |  |  | > 100 µM | > 100 µM | > 100 µM |  |  |  |  |  |  |
| C[C@@H]1O[C@H]([C@H]2CCCN2C)C[S@+]1[O-] |  | > 100 µM | > 100 µM |  |  | > 100 µM | > 100 µM | > 100 µM |  |  |  |  |  |  |
| C[C@H]1O[C@@H]([C@@H]2CCC[N+]2(C)C)C[S@@+]1[O-] (stereo in doubt; (-)-6) [listing 2 of 2 here] |  | > 100 µM | 28.8 µM |  |  | > 100 µM | > 100 µM | > 100 µM |  |  |  |  |  |  |
| C[C@@H]1O[C@H]([C@H]2CCCN2C)C[S@@+]1[O-] |  | > 100 µM | > 100 µM |  |  | > 100 µM | > 100 µM | > 100 µM |  |  |  |  |  |  |
| C[C@H]1O[C@@H]([C@@H]2CCCN2C)C[S@+]1[O-] |  | > 100 µM | 87.1 µM |  |  | > 100 µM | > 100 µM | > 100 µM | 0 | < 5 | 0 | < 5 | < 5 | < 5 |
| C[C@H]1O[C@@H]([C@@H]2CCC[N+]2(C)C)C[S@@+]1[O-].[I-] (stereo in doubt; (-)-8) | < -4 | > 100 µM | > 100 µM | < -4 | < -4 |  |  |  |  |  |  |  |  |  |
| C[C@@H]1O[C@H]([C@@H]2CCCN2C)C[S@@+]1[O-] |  | > 100 µM | > 100 µM |  |  | > 100 µM | > 100 µM | > 100 µM | 0 | < 5 | 0 | < 5 | < 5 | < 5 |
| C[C@H]1O[C@@H]([C@@H]2CCC[N+]2(C)C)C[S@+]1[O-] |  | > 100 µM | 77.6 µM |  |  | > 100 µM | > 100 µM | > 100 µM | 0 | < 5 | 0 | < 5 | < 5 | < 5 |
| C[C@H]1O[C@@H]([C@@H]2CCCN2C)C[S@@+]1[O-] |  | > 100 µM | > 100 µM |  |  | > 100 µM | > 100 µM | > 100 µM |  |  |  |  |  |  |
| C[C@@H]1O[C@H]([C@H]2CCC[N+]2(C)C)C[S@+]1[O-] |  | > 100 µM | > 100 µM |  |  | > 100 µM | > 100 µM | > 100 µM |  |  |  |  |  |  |
| C[C@H]1O[C@@H]([C@@H]2CCC[N+]2(C)C)C[S@@+]1[O-] (stereo in doubt; (+)-7) |  |  |  |  |  |  |  |  | 0 | < 5 | 0 | < 5 | < 5 | < 5 |
| C[C@@H]1O[C@H]([C@@H]2CCCN2C)C[S@+]1[O-] |  | > 100 µM | 89.1 µM |  |  | > 100 µM | > 100 µM | > 100 µM | 0 | < 5 | 0 | < 5 | < 5 | < 5 |
